# Data from publication PMC9200148 (The Journal of Infectious Diseases, 2020).
# Where “and” joins values, the source holds several entries; their conditions need not be identical. Identical values can stand only once.
# How the values were obtained:
# RSV = conditions: cited from earlier work
# [1] = Plasma pharmacokinetics after repeated nebulized dosing; assay type: in vivo, human
# How it was run: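 Healthy adults aged 18–55 received 5 mg nebulized by facemask every 12 h for 5 days (10 doses), with the first dose either in the morning (schedule A) or the evening (schedule B). Serial plasma samples were assayed by LC–MS/MS after liquid–liquid extraction, using a D4-labelled internal standard (LLOQ 0.1 ng/mL; range 0.1–100 ng/mL). Tmax was timed from the end of inhalation, and values are geometric means of both schedules.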
# RSV-A Memphis 37b [2] = assay: RSV challenge study: symptom score and mucous weight; assay type: in vivo, human; conditions: for AUC of mucous weight from baseline through day 12 / AUC of symptom score from baseline through day 12: LS mean (SD)
# How it was run: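 Volunteers with low serum neutralizing titres were challenged with RSV-A Memphis 37b. Dosing with 5 mg or placebo by nebulizer every 12 h for 5 days began about 12 h after RT-qPCR detection or on the morning of day 6, whichever came first. Symptoms were self-recorded in diaries three times daily, and mucus was weighed daily from used facial tissues. AUCs were computed and group means compared by t test in the ITT-I population.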
# RSV-A Memphis 37b [3] = assay: RSV challenge study: viral load in nasal wash by RT-qPCR; assay type: in vivo, human; conditions: for AUC VL from baseline through day 12 / Reduction in AUC VL vs placebo: 5 mg BID nebulized; for AUC VL from baseline through day 12 / Peak VL / Time to nondetectability (or <1 log) of RSV RNA / VL at 2.5 d (peak at placebo) after first dose / VL slope: baseline to 24 h after first dose / VL slope: baseline to 48 h after first dose: LS mean (SD)
# How it was run: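 Nasal washes collected twice daily were assayed for RSV RNA by RT-qPCR (Simplexa) and expressed as log10 PFUe/mL. ITT-I was defined as PCR-positive just before dosing, or positive on at least two later occasions. Nebulized 5 mg or placebo was given every 12 h for 5 days, starting about 12 h after detection or on day 6. Viral load AUC, peak and time to nondetectability were analysed by a mixed-effects model and t test.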
# [4] = RSV challenge study: safety; assay type: in vivo, human
# How it was run: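 This was a randomized, single-blind, placebo-controlled study in healthy adults inoculated intranasally on day 0 and held in quarantine for 15 days. They received 5 mg or placebo by nebulizer and facemask every 12 h for 5 days. The ITT population comprised those inoculated who received at least one dose. Adverse events (counted as subjects reporting them), laboratory values, vital signs, ECG and spirometry were recorded through day 28 (±3 days).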
smiles,measurement,setting,value
CS(=O)(=O)CCCn1c(Cn2c(=O)n(CC(F)(F)F)c3ccncc32)cc2cc(Cl)ccc21 [JNJ-53718678],AUC reduction of viral load in RSV challenge study,RSV,41%–53%
"Cc1cnc(N2CC3(CCOCC3)C2)c(C(=O)Nc2ccc(C(=O)N3CCc4cc(C(=O)Nc5c(C)cccc5F)sc4-c4ccccc43)cc2)c1 [PC786, N-(2-fluoro-6-methylphenyl)-6-(4-(5-methyl-2-(7-oxa-2-azaspiro [3.5]nonan-2-yl)nicotinamido)benzoyl)-5,6-dihydro-4H-benzo[b]thieno[2,3-d]azepine-2-carboxamide]",Time at which steady state was reached,[1]; 5 mg BID,≤ 4 days
same,AUC,"[1]; human, inhaled, 5 mg",11.7 ng·h/mL
same,Cmax,"[1]; human, inhaled, 5 mg, Mean plasma Cmax, 5 mg BID nebulized",1.5 ng/mL
same,half-life,"[1]; human, inhaled, 5 mg, t½, apparent terminal half-life, geometric mean (CV%)",726 min
same,Tmax,"[1]; repeated 5 mg BID, median (range), after end of inhalation",0.542 (0.383–2.08) h
same,AUC of mucous weight from baseline through day 12,RSV-A Memphis 37b [2]; ITT-I,11.8 (22.99) g × No. of days
same,AUC of symptom score from baseline through day 12,RSV-A Memphis 37b [2]; ITT-I,192.3 (244.97) score × h
same,Mean AUC of mucous weight lower than placebo,"RSV-A Memphis 37b [2]; ITT-I, P = .1095",38%
same,AUC of total symptom score lower than placebo,"RSV-A Memphis 37b [2]; ITT-I, not statistically significant",29%
same,AUC of mucous weight from baseline through day 12,RSV-A Memphis 37b [2]; ITT-IS,12.7 (24.69) g × No. of days
same,AUC of symptom score from baseline through day 12,RSV-A Memphis 37b [2]; ITT-IS,221.2 (252.05) score × h
same,Reduction of mean AUC of mucous weight vs placebo,"RSV-A Memphis 37b [2]; ITT-IS, P = .0126",46%
same,AUC VL from baseline through day 12,RSV-A Memphis 37b [3]; ITT-I (n = 22),274.1 log10 PFUe/mL × h and 274.1 (234.42) log10 PFUe/mL × h
same,Reduction in AUC VL vs placebo,RSV-A Memphis 37b [3]; ITT-I,32.57%
same,Peak VL,RSV-A Memphis 37b [3]; ITT-I,3.4 (1.76) log10 PFUe/mL
same,Time to nondetectability (or <1 log) of RSV RNA,RSV-A Memphis 37b [3]; ITT-I,4.6 (3.75) d
same,VL at 2.5 d (peak at placebo) after first dose,RSV-A Memphis 37b [3]; ITT-I,2.0 (1.82) log10 PFUe/mL
same,VL slope: baseline to 24 h after first dose,RSV-A Memphis 37b [3]; ITT-I,0.8 (1.89) log10 PFUe/mL/24 h
same,VL slope: baseline to 48 h after first dose,RSV-A Memphis 37b [3]; ITT-I,0.6 (1.52) log10 PFUe/mL/48 h
same,AUC VL from baseline through day 12,"RSV-A Memphis 37b [3]; ITT-IS (n = 19, post hoc)",325.8 (199.19) log10 PFUe/mL × h
same,Reduction in AUC VL vs placebo,RSV-A Memphis 37b [3]; ITT-IS,34% and 34.25%
same,Peak VL,RSV-A Memphis 37b [3]; ITT-IS,3.7 (1.30) log10 PFUe/mL
same,Time to nondetectability (or <1 log) of RSV RNA,RSV-A Memphis 37b [3]; ITT-IS,4.9 (4.13) d
same,VL at 2.5 d (peak at placebo) after first dose,RSV-A Memphis 37b [3]; ITT-IS,2.3 (1.66) log10 PFUe/mL
same,VL slope: baseline to 24 h after first dose,RSV-A Memphis 37b [3]; ITT-IS,0.7 (1.50) log10 PFUe/mL/24 h
same,VL slope: baseline to 48 h after first dose,RSV-A Memphis 37b [3]; ITT-IS,0.6 (1.45) log10 PFUe/mL/48 h
same,"Conjunctivitis attributed to study drug, subjects","[4]; ITT (n = 28), 5 mg BID",0 No. (%)
same,"FEV1 decreased attributed to study drug, subjects","[4]; ITT (n = 28), 5 mg BID",0 No. (%)
same,"Headache attributed to study drug, events","[4]; ITT (n = 28), 5 mg BID",1 No. of Events
same,"Headache attributed to study drug, subjects","[4]; ITT (n = 28), 5 mg BID",1 (3.6) No. (%)
same,No. of subjects with AEs attributed to study drug,"[4]; ITT (n = 28), 5 mg BID",1 (3.6) No. (%)
same,"Photophobia attributed to study drug, subjects","[4]; ITT (n = 28), 5 mg BID",0 No. (%)
same,No. of subjects with AEs (TEAEs),"[4]; ITT (n = 28), 5 mg BID, first dose to day 28",12 No. (%) and 12 (42.9) No. (%)
same,"Serious adverse events, deaths, other significant AEs",[4]; nebulized 5 mg BID for 5 days,no serious adverse events
same,Tolerability,"[4]; nebulized 5 mg BID for 5 days, healthy subjects inoculated with RSV",well tolerated
